# Screens: PubChem, several laboratories
# An excerpt weighted towards active compounds, which were near 7.1% of everything screened.
# Cav32 inh – inhibitors of human Cav3.2 T-type calcium channel; B-score at 10 µM; actives 4% (n = 100,000); Cav3.2-expressing cells, Fluo-4 calcium fluorescence FDSS; active compounds read low; O95180;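 active means single-dose well whose peak fluorescence ratio is a statistical outlier from its plate by either plate-standardised score or position-corrected B-score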
# Target sequence (O95180 whole entry, looked up): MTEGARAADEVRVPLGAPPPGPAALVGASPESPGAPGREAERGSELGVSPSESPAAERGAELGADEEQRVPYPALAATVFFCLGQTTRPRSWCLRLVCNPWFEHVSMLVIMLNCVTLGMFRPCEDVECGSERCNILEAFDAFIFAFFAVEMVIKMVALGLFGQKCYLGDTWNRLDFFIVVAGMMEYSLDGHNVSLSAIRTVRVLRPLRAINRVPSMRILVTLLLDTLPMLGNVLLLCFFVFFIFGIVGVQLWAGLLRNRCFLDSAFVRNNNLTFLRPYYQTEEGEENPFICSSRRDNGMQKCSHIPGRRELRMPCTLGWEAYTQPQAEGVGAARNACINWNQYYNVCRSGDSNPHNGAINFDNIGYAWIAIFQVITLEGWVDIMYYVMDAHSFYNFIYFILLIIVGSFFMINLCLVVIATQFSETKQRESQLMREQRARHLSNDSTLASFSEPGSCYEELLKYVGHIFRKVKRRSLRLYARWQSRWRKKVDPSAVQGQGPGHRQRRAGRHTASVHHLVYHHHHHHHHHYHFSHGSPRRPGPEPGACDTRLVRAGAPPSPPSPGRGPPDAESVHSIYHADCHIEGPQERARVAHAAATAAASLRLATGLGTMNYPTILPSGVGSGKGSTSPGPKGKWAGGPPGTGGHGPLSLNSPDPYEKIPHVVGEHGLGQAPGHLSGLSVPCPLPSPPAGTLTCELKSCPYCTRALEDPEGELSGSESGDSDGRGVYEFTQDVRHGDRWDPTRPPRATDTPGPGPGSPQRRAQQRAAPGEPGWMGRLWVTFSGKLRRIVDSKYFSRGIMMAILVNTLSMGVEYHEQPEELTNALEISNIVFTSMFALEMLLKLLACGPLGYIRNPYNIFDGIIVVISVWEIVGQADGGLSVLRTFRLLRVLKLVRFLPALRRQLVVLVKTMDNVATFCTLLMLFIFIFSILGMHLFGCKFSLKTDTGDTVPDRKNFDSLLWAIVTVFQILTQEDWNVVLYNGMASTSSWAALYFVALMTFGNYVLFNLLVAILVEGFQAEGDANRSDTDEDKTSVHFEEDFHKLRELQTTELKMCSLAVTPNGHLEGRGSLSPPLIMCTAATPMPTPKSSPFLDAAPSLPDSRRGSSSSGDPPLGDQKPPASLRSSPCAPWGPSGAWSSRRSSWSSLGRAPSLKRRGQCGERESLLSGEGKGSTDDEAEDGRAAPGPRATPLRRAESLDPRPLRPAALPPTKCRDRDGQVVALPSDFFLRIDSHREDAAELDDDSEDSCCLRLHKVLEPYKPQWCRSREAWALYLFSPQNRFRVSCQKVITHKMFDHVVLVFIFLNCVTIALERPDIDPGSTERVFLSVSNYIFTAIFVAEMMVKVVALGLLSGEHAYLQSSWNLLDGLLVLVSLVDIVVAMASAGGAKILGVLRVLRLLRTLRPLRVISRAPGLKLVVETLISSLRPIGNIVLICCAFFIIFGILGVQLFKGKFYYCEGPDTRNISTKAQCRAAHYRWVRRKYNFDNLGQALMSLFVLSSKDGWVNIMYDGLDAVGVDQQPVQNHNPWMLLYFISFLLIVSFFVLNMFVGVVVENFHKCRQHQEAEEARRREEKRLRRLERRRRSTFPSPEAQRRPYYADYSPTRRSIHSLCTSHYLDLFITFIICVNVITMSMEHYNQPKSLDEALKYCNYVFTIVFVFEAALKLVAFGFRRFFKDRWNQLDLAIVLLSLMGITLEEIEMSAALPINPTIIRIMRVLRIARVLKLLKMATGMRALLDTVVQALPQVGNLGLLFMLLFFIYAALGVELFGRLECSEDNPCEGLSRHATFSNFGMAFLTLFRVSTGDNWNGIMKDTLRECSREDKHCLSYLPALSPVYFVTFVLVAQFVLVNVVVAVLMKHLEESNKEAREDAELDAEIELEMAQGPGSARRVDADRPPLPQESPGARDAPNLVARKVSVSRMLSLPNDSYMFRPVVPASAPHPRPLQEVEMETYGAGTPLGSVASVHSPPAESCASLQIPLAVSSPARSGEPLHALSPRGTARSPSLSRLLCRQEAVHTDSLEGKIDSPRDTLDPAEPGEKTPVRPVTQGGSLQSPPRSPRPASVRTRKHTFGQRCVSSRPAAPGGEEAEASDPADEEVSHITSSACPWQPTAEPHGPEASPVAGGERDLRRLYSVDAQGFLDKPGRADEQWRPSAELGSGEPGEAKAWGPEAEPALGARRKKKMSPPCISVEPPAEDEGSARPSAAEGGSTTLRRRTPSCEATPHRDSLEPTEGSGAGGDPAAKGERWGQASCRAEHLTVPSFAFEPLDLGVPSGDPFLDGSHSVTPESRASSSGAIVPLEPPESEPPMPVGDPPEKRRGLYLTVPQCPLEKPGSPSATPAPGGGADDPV
# H69AR growth 86K – growth inhibitors of human H69AR lung tumor cells. H69AR lung tumor viability, ATP luminescence, 72 h; active compounds read low. viability, % at 10 µM. actives 6% (n = 85,000). AID 598;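 active means viability at or below 40%; inactive means viability above 40%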;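 further: multidrug resistant small cell line overexpressing MRP-1 efflux transporter; 100% = mean luminescence of untreated control wells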
# HCT116 bCat-KO – beta-catenin-lacking colon tumor cell growth suppression; viability, % at 10 µM; actives 1.5% (n = 140,000); AID 818; HCT116 beta-catenin knockout viability, CellTiter-Glo, 60 h; active compounds read low;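 active means viability at or under a set limit, the compound median less 4 SD, cut at about 6% in these data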;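 further: 0% = Hyamine 1622 control at 20 µM and 100% = untreated cell control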
# HCT116 PTEN-null – suppresses growth of cells with PTEN deletion | HCT116 PTEN-null viability, CellTiter-Glo, 60 h; active compounds read low | viability, % at 10 µM | actives 1.2% (n = 140,000) | AID 827;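 active means viability at or below a set limit, 4 SD under the median of all tested compounds, cut at about 3.7% in these data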;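 further: PTEN knockout HCT116 line with beta catenin targeted HCT116 as companion control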
# Fibroblast inh – blocks proliferation of human lung fibroblasts | LL 47 human lung fibroblast viability, ATP luminescence; active compounds read low | viability, % at 10 µM | actives 1.1% (n = 85,000) | AID 719;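 active means viability at or below 50% in the single dose screen; inactive means viability above 50%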;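 further: compound exposure lasted 72 h before the ATP readout; 100% = median luminescence of untreated cell-only wells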
#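 Assay system: human lung fibroblast line LL 47, low passage. Input: 1,150 fibroblasts seeded per well. Times: overnight cell rest, 72 h compound treatment at 37 °C. Evaluation: % viability of median cell-only signal. Technique: luminescent ATP detection, CellTiter-Glo. Control set: cell-only wells, no compound.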
# HUVEC prolif 384 – blocks proliferation of human endothelial cells; actives 1.1% (n = 86,000); viability, % at 10 µM (by protocol); HUVEC proliferation, CellTiter-Glo luminescence, 72 h; active compounds read low;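 active means viability at or below 30%; inactive means viability above 30%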;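 further: 100% = median luminescence of DMSO-only cell control wells on each plate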
# Active calls of the source: *; · = no result given; ! = not active in a repeat.
SMILES,Cav32 inh,H69AR growth 86K,HCT116 bCat-KO,HCT116 PTEN-null,Fibroblast inh,HUVEC prolif 384
Cc1ccc(NS(=O)(=O)c2ccc(OCC(=O)NCc3ccncc3)cc2)cc1,·,·,94,91,·,·
Cc1cc(C)cc(C(=O)NCC(=O)OCC(=O)N2CCN(S(=O)(=O)c3ccc4ccccc4c3)CC2)c1,·,·,90,86,·,·
O=C(Nc1nnc(-c2ccccc2)o1)c1cccc(N2C(=O)CCC2=O)c1,·,·,86,99,·,·
Cc1cccc(S(=O)(=O)c2c(N)n(/N=C/c3cccnc3)c3nc4ccccc4nc23)c1,0.84,33*,51,61,63,76
O=c1c2cc3c(cc2[nH]c(=S)n1Cc1ccco1)OCO3,·,77,89,94,95,92
CC(=O)Nc1cccc(NC(=O)CSc2nnc(Cc3cccn3C)n2-c2ccc(F)cc2)c1,-0.97,·,92,97,·,·
O=[n+]1c2c(n([O-])c3cc(F)c(N4CCCC4)cc31)CCCC2,-7.3*,92,70,80,109,99
Cc1cccc(C2NC(c3cccc(C)c3)C([N+](=O)[O-])C(C)(C)C2[N+](=O)[O-])c1 (centres undefined),·,·,82,73,·,·
CCCOc1ccc(C(=O)NNC(=S)NC(=O)CC)cc1,-1.9,·,5.5*,6,·,·
CCCCCCCCCCSc1n[nH]c(N)n1,·,·,78,77,·,·
Cc1nc(SCc2nc3ccccc3[nH]2)c2oc3ccccc3c2n1,-1.9,65,58,47,90,87
NNC(=O)COc1cccc2cccnc12,0.07,101,101,111,92,98
COc1ccc2c(C)nc(Nc3nc(C)cc(=O)[nH]3)nc2c1,·,23*,·,·,8.6*,2.6*
COc1ccc(Cn2c(-c3ccc(OC)cc3)nc3ccccc32)cc1,·,87,73,67,95,99
CCOc1cc(C2C(C#N)=C(N)OC(C)=C2C(C)=O)c(Br)c(Br)c1OC(C)C (centres undefined),-5.3*,3.2*,12,10,62,31
Cc1ccc(N(CC(=O)N/N=C/c2ccc(OC3CSC3)cc2)S(=O)(=O)c2ccccc2)cc1,-2.7*,·,95,87,·,·
Cn1c(=O)c(C(=O)NCCO)c(O)c2ccccc21,-0.11,92,101,103,105,104
COc1cc(NC(=O)CSc2nc3ccccc3cc2Cc2ccccc2)cc(OC)c1,-3,·,77,78,·,·
CCOc1ccc2nc(NC3=NC(c4ccc(OC)cc4)CC(=O)N3)nc(C)c2c1 (centres undefined),0.27,·,1.4*,1.8*,·,·
Cc1cc(NC(=O)CSc2nnc(-c3c[nH]c4ccccc34)n2-c2ccc(F)cc2)no1,-0.003,·,·,·,·,·
C=C(C)CN1C(=O)C(O)(CC(=O)c2ccc3c(c2)OCCO3)c2ccccc21 (centres undefined),-1.1,39*,25,79,103,93
CCCCN(CCCC)CC(O)CN(c1cc([N+](=O)[O-])ccc1OC)S(=O)(=O)c1ccccc1 (centres undefined),·,·,67,65,·,·
CCOc1ccc(Cn2nnc(C(=O)NCc3ccc(OC)cc3)c2N)cc1,-5.2*,103,91,91,96,91
CCOc1ccccc1N1CCN(c2nc(N)c(C#N)c(CC#N)c2C#N)CC1,1.3,20*,91,83,95,87
COc1ccc(CN2CNc3c(c(=O)n(C)c(=O)n3C)C2)cc1,·,·,97,108,·,·
SMILES,Cav32 inh,H69AR growth 86K,HCT116 bCat-KO,HCT116 PTEN-null,Fibroblast inh,HUVEC prolif 384
Cc1nc2ccccc2n1/N=C/c1ccc([N+](=O)[O-])s1,·,·,1.5*,1.7*,·,·
C=CCNc1nnc(SC2CC(=O)N(c3ccc(OCCC)cc3)C2=O)s1 (centres undefined),3.3*,1.9*,86,94,90,98
Clc1ccc(SCCCCN2CCNCC2)cc1,·,·,57,73,·,·
Oc1c(Cl)cc(Cl)cc1C(C#Cc1ccccc1)N1CCOCC1 (centres undefined),-0.2,·,11,9,·,·
COc1ccc(Cl)cc1NS(=O)(=O)c1ccc(OC)c(OC)c1,-1,95,90,88,104,91
CCN(CC)c1ccc(NC(=O)c2cc(OC)cc(OC)c2)c(C)c1,·,25*,12,12,56,33
O=C(NCc1ccco1)c1cnn2c(C(F)(F)F)cc(-c3cccs3)nc12,·,7.1*,80,69,86,92
CC(NCCC(c1ccccc1)c1ccccc1)c1ccccc1 (centres undefined),-3.8,0.2*,1.9*,4,2.7*,26*
CCCN1C/C(=C/c2cccc([N+](=O)[O-])c2)C(=O)/C(=C/c2cccc([N+](=O)[O-])c2)C1,1.2,·,2.6*,2.0*,·,·
CCOC(=O)CN1C(=O)C(Sc2nnc(-c3ccccc3OC)s2)CCc2ccccc21 (centres undefined),·,92,·,·,93,95
c1ccc(CCN2CCN(c3ncnc4c3cnn4-c3ccccc3)CC2)cc1,3,34*,86,80,98,60
CN(C)c1cccc(C(=O)Nc2cccc(F)c2)c1,-0.57,83,72,73,100,85
Cc1cc2c(=O)n(Cc3ccco3)c(SCC(=O)c3ccc(Cl)s3)nc2s1,-4.7*,13*,71,70,100,82
Cc1ccc(C(C)C)cc1OCCCCN1CCCC1,·,·,85,84,·,·
COC(=O)C1=C(C)N(CCc2cc(OC)c(OC)c(OC)c2)C(=O)N[C@H]1c1ccccc1,-0.46,·,·,·,·,·
Cc1ccccc1OCCN1C(=O)NC2(CCc3ccccc32)C1=O (centres undefined),-0.24,91,101,89,99,87
Cc1ccc(N2CC(C(=O)Nc3cc(C)ccc3F)CC2=O)cc1 (centres undefined),-0.95,100,96,96,103,106
CC1=CC(=O)c2ccccc2C1=O,·,·,44,41,·,·
Cn1c(-c2ccc(F)cc2)cnc1NCc1cccc(F)c1,-0.12,36*,80,80,75,80
COc1cccc(-c2nnc(NC(=O)c3cccc(F)c3)o2)c1,-3.5,·,·,·,·,·
Cc1ccc(S(=O)(=O)/C=C/c2ccccc2)cc1,·,·,100,101,·,·
CC(NCc1ccc(-c2ccccc2)cc1)C(O)c1ccccc1 (centres undefined),·,·,2.8*,6,·,·
CC1(C)CC(NC(=O)c2coc(=O)c(Br)c2)CC(C)(C)N1,1.2,0.7*,87,92,34*,81
O=C(NCc1ccc2c(c1)OCO2)C1CC(c2ccccc2O)=NO1 (centres undefined),-3.2,96,105,86,95,100
O=C(CSCC(=O)N1CCCCC1)Nc1nc(-c2cccs2)cs1,-3.7*,89,96,91,98,93
